# Results of several laboratories.
# Lines come from different studies, so protocols differ.
# Target: Beta-2 adrenergic receptor (ADRB2, Homo sapiens, UniProt P07550)
SMILES,assay,conditions,measurement,result
CC(C)N1CCC[C@H]1CNC(=O)c1cn(C2CCCC2)c(=O)c2c1c1ccccc1n2C,"ligand displacement, radioligand",10 µM,inhibition,-8%
CCN(CC)CCCC[C@H](NC(=O)[C@H](CC(C)C)NC(=O)[C@H](C)NC(=O)[C@H](Cc1ccccc1)NC(=O)c1ccc(C(C)(C)C)cc1)C(=O)N[C@@H](CO)C(=O)OC,"ligand displacement, radioligand",10 µM,remaining binding,101%
Clc1ccc2c(C3CCN(CCc4c[nH]c5ccccc45)CC3)c[nH]c2c1,"ligand displacement, radioligand",10 µM,inhibition,91%
O=C(Nc1cccnn1)N1CCN([C@@H]2CCOc3cc(C(F)(F)F)ccc32)CC1,cell-free assay,20 µM,inhibition,10%
CC(Cc1ccc2c(c1)OCO2)NCC(O)c1ccc(O)c(O)c1 (centres unmarked),"β-arrestin recruitment, agonist",,Emax,131%
CC(C)Cn1cnc2c(N)nc3ccccc3c21,"ligand displacement, radioligand",10 µM,inhibition,18%
COCc1c(-c2cc3cc(C)cc(OC)c3s2)c2c(N)ncnn2c1CN1CCNC(=O)C1,"ligand displacement, radioligand",10 µM,inhibition,14%
Cn1cncc1[C@@](O)(COc1ccc(C#N)cc1-c1ccc(OC(F)(F)F)cc1)c1ccc(C#N)cc1,ligand displacement,10 µM,inhibition,23.1%
c1ccc(C(NCCNC(c2ccccc2)c2ccccc2)c2ccccc2)cc1,cell-free assay,10 µM,inhibition,1%
COc1ccc(S(=O)(=O)N2CCCCC2)cc1C,"ligand displacement, radioligand",10 µM,inhibition,< 30%
Nc1ncc(-c2nc(N3CCOCC3)nc(N3CCOCC3)n2)c(C(F)F)n1,"cell-free assay, radioligand",10 µM,remaining signal,98%
Cc1c(N2CCNCC2)nc2ccc(Br)cc2c1C(=O)NC[C@H](CCC(=O)O)c1ccccc1Cl,ligand displacement,10 µM,inhibition,18.4%
CN(CCN1CCC(OC(=O)Nc2ccccc2-c2ccccc2)CC1)C(=O)c1ccc(CN2CCC(C(N)=O)CC2)cc1,"ligand displacement, radioligand",1 µM,inhibition,-1%
O=C(NC[C@H](O)CO)[C@@H]1C[C@H](c2ccccc2)CCN1 (mixture of isomers),"ligand displacement, radioligand",10 µM,inhibition,-15.9%
